Among the data in ChEMBL document CHEMBL3232994, “Searching for new derivatives of neocryptolepine: synthesis, antiproliferative, antimicrobial and antifungal activities” (Eur J Med Chem, 2014) are MIC, inhibition and IC50 values, retold here.

Active and inactive are the calls of the source.

One assay deals with Bacillus cereus. Briefly: Antibacterial activity against Bacillus cereus ATCC 11778 assessed as growth inhibition after 18 hrs by two-fold serial dilution method. Type of assay: functional. To be noted: ATCC 11778, 18 h. A digest of the protocol:
(§1)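 Twofold serial agar dilution on Mueller–Hinton II agar per CLSI. Final inoculum 10⁴ CFU/mL, except Enterococcus hirae ATCC 10541 at 10⁵ CFU/mL. MIC read after 18 h at 35 °C.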

The subject of another assay is Enterococcus hirae. Briefly: Antibacterial activity against Enterococcus hirae ATCC 10541 assessed as growth inhibition after 18 hrs by two-fold serial dilution method. Type of assay: functional. The note with it: ATCC 10541, 18 h. A digest of the protocol:
as §1

Assay [1] has as its system Micrococcus luteus. In words: Antibacterial activity against Micrococcus luteus ATCC 10240 assessed as growth inhibition after 18 hrs by two-fold serial dilution method. Type of assay: functional. The note with it: ATCC 10240, 18 h. A digest of the protocol: as §1
Assay [2] deals with Candida albicans. Briefly: Antifungal activity against Candida albicans ATCC 10231 assessed as growth inhibition after 18 hrs by two-fold serial dilution method. To be noted: ATCC 10231, 18 h. Type of assay: functional. A digest of the protocol: (§2)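 MIC by twofold serial dilution on RPMI agar per CLSI. Final inoculum 10⁴ CFU/mL. Plates read after 18 h at 35 °C.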
Assay [3] relates to Candida albicans. In words: Antifungal activity against Candida albicans SN250 assessed as growth inhibition after 18 hrs by two-fold serial dilution method. Type of assay: functional. The note with it: SN250, 18 h.
A further assay relates to Candida parapsilosis. In words: Antifungal activity against Candida parapsilosis ATCC 22019 assessed as growth inhibition after 18 hrs by two-fold serial dilution method. Type of assay: functional. The note with it: Lodderomyces parapsilosis, ATCC 22019, 18 h.
Assay [4] relates to Candida albicans. Briefly: Antifungal activity against Candida albicans ATCC 90028 assessed as growth inhibition after 18 hrs by two-fold serial dilution method. To be noted: ATCC 90028, 18 h. Type of assay: functional. In outline:
as §2

Assay [5] concerns Candida albicans. Briefly: Antifungal activity against Candida albicans SN250 assessed as inhibition of biofilm formation < MIC after 24 hrs by XTT reduction assay. Type of assay: functional, organism-based. (In general: Tetrazolium dyes change colour on reduction, which living cells bring about.)
Another assay relates to BALB/3T3. Briefly: Cytotoxicity against mouse BALB/3T3 cells assessed as growth inhibition after 72 hrs by SRB assay. Type of assay: cell-based. The note with it: BALB/3T3, 72 h. A digest of the protocol:
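Mouse fibroblasts were kept in Dulbecco medium with 10% FBS, L-glutamine and pyruvate, and seeded at 10⁴/well 24 h before dosing. Agents were given at four tenfold final levels for 72 h. Cells were TCA-fixed (50%, 4 °C, 1 h) and stained with 0.4% SRB in 1% acetic acid. Triplicate wells, 3–5 repeats. IC50 versus untreated cells.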

In the next assay the test system is A549. Briefly: Cytotoxicity against human A549 cells assessed as growth inhibition after 72 hrs by SRB assay. To be noted: A549, 72 h. Type of assay: functional, cell-based. A digest of the protocol: (§3)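 Cells were seeded at 10⁴/well in RPMI 1640/Opti-MEM (1:1) with 5% FBS, plus 0.01 mg/mL insulin for MCF-7, 24 h before dosing. Agents in water/medium were given at four tenfold final levels for 72 h. Cells were fixed with cold 50% TCA (1 h, 4 °C), stained with 0.4% SRB, cell-free blank. Triplicate wells, 3–5 repeats. IC50 relative to untreated control.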
In general terms: In SRB staining, fixed cells bind dye roughly in proportion to their protein.

The subject of the next assay is MCF7. Briefly: Cytotoxicity against human MCF7 cells assessed as growth inhibition after 72 hrs by SRB assay. Type of assay: functional, cell-based. To be noted: MCF7, 72 h. A digest of the protocol: as §3
For another assay, the system named is LoVo. Briefly: Cytotoxicity against human LoVo cells assessed as growth inhibition after 72 hrs by SRB assay. Type of assay: functional, cell-based. In outline: as §3
Another assay relates to KB. In words: Cytotoxicity against human KB cells assessed as growth inhibition after 72 hrs by SRB assay. Type of assay: functional, cell-based. In outline:
as §3

Assay [6] relates to Staphylococcus aureus. In words: Antibacterial activity against Staphylococcus aureus NCTC 4163 assessed as growth inhibition after 18 hrs by two-fold serial dilution method. Type of assay: functional. To be noted: NCTC 4163, 18 h. A digest of the protocol: as §1
The subject of assay [7] is Staphylococcus aureus. In words: Antibacterial activity against Staphylococcus aureus ATCC 25923 assessed as growth inhibition after 18 hrs by two-fold serial dilution method. Type of assay: functional. The note with it: ATCC 25923, 18 h. A digest of the protocol:
as §1

Assay [8] concerns Staphylococcus aureus. In words: Antibacterial activity against Staphylococcus aureus ATCC 6538 assessed as growth inhibition after 18 hrs by two-fold serial dilution method. Type of assay: functional. The note with it: ATCC 6538, 18 h. In outline: as §1
In assay [9] the test system is Staphylococcus aureus. Briefly: Antibacterial activity against Staphylococcus aureus ATCC 29213 assessed as growth inhibition after 18 hrs by two-fold serial dilution method. Type of assay: functional. The note with it: ATCC 29213, 18 h. A digest of the protocol: as §1
Assay [10] concerns Staphylococcus epidermidis. Briefly: Antibacterial activity against Staphylococcus epidermidis ATCC 12228 assessed as growth inhibition after 18 hrs by two-fold serial dilution method. Type of assay: functional. The note with it: ATCC 12228, 18 h. In outline:
as §1

A further assay concerns Bacillus spizizenii. In words: Antibacterial activity against Bacillus subtilis ATCC 6633 assessed as growth inhibition after 18 hrs by two-fold serial dilution method. Type of assay: functional. To be noted: ATCC 6633, 18 h. In outline: as §1
Assay [11] has as its system Micrococcus luteus. In words: Antibacterial activity against Micrococcus luteus ATCC 9341 assessed as growth inhibition after 18 hrs by two-fold serial dilution method. To be noted: ATCC 9341, 18 h.

A word on the MIC: it is the smallest concentration in the dilution series that meets the test's criterion for growth inhibition. Usually IC50 stands for the concentration that gives 50% inhibition. For the compound `Cc1c2c3ccccc3nc-2n(C)c2ccc(NC(=O)CN)cc12.Cl`, the MIC with Bacillus cereus was determined as 50 µg/mL; with Enterococcus hirae, 100 µg/mL; in the assay with Micrococcus luteus [1], 12.5 µg/mL; in the assay on Candida albicans [2], 100 µg/mL; in the assay on Candida albicans [3] it was 15.6 µg/mL; with Candida parapsilosis, 100 µg/mL. Further, the MIC in the assay on Candida albicans [4] turned out to be 100 µg/mL; with Staphylococcus aureus [6], 12.5 µg/mL; in the assay on Staphylococcus aureus [7], 12.5 µg/mL; in the assay with Staphylococcus aureus [8], 12.5 µg/mL; in the assay with Staphylococcus aureus [9], 12.5 µg/mL; in [10], 12.5 µg/mL. For the same compound, the results for the MIC in the assay on Bacillus spizizenii and with Micrococcus luteus [11] were 12.5 µg/mL and 6.25 µg/mL, respectively. Further, the inhibition result in the assay with Candida albicans [5] is “Active”. Besides, the IC50 in the assay with BALB/3T3 amounted to 420 nM; in the assay with A549, 80 nM; in the assay on MCF7, 460 nM; in the assay on LoVo, 60 nM; with KB, 420 nM.
